The values that follow come from article PMC3170876 (Chemmedchem, 2011).

The target in one series is human 11β-HSD1 (Homo sapiens, UniProt P28845). Description: 11β-HSD1 inhibition cellular assay. The class given is cell-based. The following applies: IC50, human 11β-HSD1, HEK293 cell line transfected with human HSD11B1 gene; mean of three measurements, variance less than 20 %.
A further series has as its target mouse 11β-HSD1 (Mus musculus, UniProt P50172). Description: Inhibition of mouse 11β-HSD1. The format is cell-based.
Another series deals with T1, human 11β-HSD2 (Homo sapiens, UniProt P80365).
T1 sequence (P80365 1-405): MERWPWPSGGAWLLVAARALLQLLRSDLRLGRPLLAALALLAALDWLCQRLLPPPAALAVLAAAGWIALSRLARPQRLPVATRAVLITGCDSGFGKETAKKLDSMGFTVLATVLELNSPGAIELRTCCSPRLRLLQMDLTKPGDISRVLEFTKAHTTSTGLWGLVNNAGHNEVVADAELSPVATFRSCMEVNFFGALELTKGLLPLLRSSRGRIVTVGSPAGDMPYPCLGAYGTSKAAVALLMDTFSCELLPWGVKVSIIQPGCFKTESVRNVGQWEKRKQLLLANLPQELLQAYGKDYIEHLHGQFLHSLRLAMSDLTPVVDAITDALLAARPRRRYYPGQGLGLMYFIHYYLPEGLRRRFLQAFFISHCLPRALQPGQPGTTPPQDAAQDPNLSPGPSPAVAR
Description: Selectivity: inhibition of human 11β-HSD2. The class given is cell-based. The following applies: at a concentration of 10 μM (data not shown).

The next series deals with T2, 17β-HSD1 (Homo sapiens, UniProt P14061).
T2 sequence (P14061 1-328): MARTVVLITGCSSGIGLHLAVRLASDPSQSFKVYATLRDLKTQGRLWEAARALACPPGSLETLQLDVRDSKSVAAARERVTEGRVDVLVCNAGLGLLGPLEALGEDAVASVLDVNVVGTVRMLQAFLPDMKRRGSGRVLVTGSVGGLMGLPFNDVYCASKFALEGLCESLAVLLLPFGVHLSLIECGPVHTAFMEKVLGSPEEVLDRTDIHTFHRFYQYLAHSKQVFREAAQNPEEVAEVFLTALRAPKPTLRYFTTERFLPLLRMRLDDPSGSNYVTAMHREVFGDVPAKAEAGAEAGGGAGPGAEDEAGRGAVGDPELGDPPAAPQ
As to the kind of experiment: Selectivity: inhibition of 17β-HSD1. The following applies: at a concentration of 10 μM (data not shown).

A short description of series [1]: Membrane permeability in the Caco-2 cell model. The class given is in vitro ADME. The following applies: human. An outline of the steps: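 Caco-2 monolayer permeability. Test compound was applied at 20 μm, and the apparent permeability coefficient (Papp) was determined in the apical-to-basolateral direction.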
Series [2] can be described thus: Metabolic stability in human liver microsomes. The format is in vitro ADME. The following applies: 37 °C, NADPH, 40 min incubation, mean of two experiments. An outline of the steps: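 Parent compound was incubated with human liver microsomes plus NADPH cofactor at 37 °C for 40 min. Loss of parent was followed by HPLC, and half-life and intrinsic clearance were calculated from the depletion. Values are the mean of two experiments.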
A general note: Microsomes from liver hold many membrane-bound enzymes, among them those of drug oxidation.

Series [3] addresses T3, human cytochrome P450 1A2 (Homo sapiens, UniProt P05177).
T3 sequence (P05177 1-516): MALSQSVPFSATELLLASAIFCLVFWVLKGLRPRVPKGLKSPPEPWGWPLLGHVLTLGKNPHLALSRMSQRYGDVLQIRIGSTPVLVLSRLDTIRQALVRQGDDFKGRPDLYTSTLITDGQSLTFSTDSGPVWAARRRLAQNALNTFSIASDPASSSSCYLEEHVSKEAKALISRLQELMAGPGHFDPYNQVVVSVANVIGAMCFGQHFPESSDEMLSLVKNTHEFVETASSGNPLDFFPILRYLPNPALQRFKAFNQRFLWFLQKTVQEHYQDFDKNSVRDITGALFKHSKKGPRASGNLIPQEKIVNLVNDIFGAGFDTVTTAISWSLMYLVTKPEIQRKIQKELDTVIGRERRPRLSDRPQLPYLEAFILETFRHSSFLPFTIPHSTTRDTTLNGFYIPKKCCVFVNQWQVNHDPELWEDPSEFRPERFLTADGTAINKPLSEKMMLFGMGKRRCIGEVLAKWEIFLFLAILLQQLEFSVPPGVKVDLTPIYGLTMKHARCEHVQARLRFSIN
Description: Inhibition of human cytochrome P450 1A2. The format is in vitro ADME. An outline of the steps:
(§1)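 Human CYP450 isoform inhibition (1A2, 2C9, 2C19, 2D6, 3A4) measured as IC50 or as percent inhibition at 10 μm test compound. For 3A4, two probe substrates were used separately: 7-benzyloxy-trifluoromethylcoumarin (BFC) and […] (BQ). Each value is the mean of two measurements.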

In series [4] the target is human cytochrome P450 2C19 (Homo sapiens, UniProt P33261). Description: Inhibition of human cytochrome P450 2C19. The class given is in vitro ADME. An outline of the steps:
as §1

The target in series [5] is human cytochrome P450 3A4 (Homo sapiens, UniProt P08684). Description: Inhibition of human cytochrome P450 3A4. The format is in vitro ADME. The following applies: IC50 CYP450 3A4-BQ, substrate BQ; mean of two measurements. Summed up:
as §1

Series [6] deals with human cytochrome P450 2C9 (Homo sapiens, UniProt P11712). Description: Inhibition of human cytochrome P450 2C9. The format is in vitro ADME. An outline of the steps:
as §1

Series [7] deals with human cytochrome P450 2D6 (Homo sapiens, UniProt P10635). Description: Inhibition of human cytochrome P450 2D6. The format is in vitro ADME. Summed up:
as §1

Chain of human 11β-HSD1 (P28845 whole entry): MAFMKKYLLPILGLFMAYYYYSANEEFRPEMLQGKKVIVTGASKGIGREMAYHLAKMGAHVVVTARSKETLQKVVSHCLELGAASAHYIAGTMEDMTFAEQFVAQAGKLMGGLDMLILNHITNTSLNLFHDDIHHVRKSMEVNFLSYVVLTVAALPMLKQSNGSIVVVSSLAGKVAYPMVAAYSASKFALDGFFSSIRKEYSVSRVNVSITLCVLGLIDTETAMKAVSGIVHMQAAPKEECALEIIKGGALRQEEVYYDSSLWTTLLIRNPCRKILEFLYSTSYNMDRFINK
Chain of mouse 11β-HSD1 (P50172 whole entry): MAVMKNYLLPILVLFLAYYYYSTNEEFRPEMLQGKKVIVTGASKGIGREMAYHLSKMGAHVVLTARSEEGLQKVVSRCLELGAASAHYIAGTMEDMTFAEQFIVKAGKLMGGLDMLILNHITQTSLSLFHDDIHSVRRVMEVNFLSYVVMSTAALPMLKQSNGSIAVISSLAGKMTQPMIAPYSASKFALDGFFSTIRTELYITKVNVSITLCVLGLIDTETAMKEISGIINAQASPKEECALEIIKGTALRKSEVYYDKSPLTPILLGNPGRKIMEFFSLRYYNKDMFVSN
Chain of human cytochrome P450 2C19 (P33261 whole entry): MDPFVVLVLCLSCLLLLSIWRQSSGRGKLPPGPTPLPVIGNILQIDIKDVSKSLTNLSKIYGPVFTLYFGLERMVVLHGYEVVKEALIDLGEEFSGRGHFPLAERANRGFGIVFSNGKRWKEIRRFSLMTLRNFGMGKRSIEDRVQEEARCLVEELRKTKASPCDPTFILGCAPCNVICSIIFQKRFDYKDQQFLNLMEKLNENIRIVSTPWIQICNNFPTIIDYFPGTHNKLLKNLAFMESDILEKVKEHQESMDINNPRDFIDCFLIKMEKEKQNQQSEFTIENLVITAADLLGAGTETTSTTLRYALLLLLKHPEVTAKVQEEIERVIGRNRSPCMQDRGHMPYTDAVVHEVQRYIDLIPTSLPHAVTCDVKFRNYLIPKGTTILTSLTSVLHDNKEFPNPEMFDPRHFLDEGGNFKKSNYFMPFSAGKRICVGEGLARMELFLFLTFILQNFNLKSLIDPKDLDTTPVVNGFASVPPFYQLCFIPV
Chain of human cytochrome P450 3A4 (P08684 whole entry): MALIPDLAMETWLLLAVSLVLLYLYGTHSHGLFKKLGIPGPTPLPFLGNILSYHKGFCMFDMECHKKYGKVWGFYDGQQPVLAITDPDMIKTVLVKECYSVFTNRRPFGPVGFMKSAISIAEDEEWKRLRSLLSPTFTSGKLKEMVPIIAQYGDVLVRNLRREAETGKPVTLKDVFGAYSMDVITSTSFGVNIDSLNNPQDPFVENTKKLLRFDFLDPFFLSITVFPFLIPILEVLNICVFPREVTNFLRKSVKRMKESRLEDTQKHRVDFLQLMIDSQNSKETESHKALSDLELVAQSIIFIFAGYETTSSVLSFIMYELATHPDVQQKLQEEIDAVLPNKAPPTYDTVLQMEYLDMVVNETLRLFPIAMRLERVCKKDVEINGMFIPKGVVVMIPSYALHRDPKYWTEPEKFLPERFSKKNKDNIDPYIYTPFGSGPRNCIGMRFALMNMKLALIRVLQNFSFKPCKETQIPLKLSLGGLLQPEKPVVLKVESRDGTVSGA
Chain of human cytochrome P450 2C9 (P11712 whole entry): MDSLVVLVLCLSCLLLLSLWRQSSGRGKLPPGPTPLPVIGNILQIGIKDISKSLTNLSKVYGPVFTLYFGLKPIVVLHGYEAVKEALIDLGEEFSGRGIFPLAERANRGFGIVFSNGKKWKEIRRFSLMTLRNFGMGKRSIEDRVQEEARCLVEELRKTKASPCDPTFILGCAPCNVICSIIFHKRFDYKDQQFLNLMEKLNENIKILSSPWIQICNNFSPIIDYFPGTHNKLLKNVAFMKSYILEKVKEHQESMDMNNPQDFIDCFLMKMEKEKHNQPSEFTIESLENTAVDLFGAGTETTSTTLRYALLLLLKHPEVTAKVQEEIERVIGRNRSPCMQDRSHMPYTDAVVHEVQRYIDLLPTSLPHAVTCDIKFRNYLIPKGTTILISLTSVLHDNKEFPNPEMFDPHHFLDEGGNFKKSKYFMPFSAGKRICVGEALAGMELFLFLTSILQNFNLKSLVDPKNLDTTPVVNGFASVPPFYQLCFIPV
Chain of human cytochrome P450 2D6 (P10635 whole entry): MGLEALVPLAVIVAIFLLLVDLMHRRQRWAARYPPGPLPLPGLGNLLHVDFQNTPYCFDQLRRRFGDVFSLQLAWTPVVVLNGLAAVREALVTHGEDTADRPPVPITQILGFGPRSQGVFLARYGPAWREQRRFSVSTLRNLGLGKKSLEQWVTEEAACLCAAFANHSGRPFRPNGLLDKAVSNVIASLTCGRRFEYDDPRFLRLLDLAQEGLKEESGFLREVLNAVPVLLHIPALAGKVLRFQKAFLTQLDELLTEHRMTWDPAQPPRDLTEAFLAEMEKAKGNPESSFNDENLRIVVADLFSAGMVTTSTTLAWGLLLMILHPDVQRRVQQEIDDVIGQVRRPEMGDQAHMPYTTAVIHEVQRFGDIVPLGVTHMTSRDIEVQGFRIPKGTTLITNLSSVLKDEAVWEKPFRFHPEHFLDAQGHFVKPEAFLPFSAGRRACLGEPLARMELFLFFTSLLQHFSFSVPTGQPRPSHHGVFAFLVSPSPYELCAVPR

As to `Cn1cnnc1[S+]([O-])CC(=O)C12CC3CC(CC(C3)C1)C2` (centres unmarked) [Compound 32, 1-(Adamantan-1-yl)-2-(4-methyl-4H-[1,2,4]triazole-3-sulfinyl)ethanone], the melting point (commonly the temperature, or range, at which the solid turns liquid) was 124.5 to 127 °C. Besides, half-maximal inhibition at human 11β-HSD1 (IC50) required 27 nM. In addition, at mouse 11β-HSD1, the IC50 (in general, the concentration that inhibits the measured activity by half) was found to be 3080 nM.

`Cn1ccnc1[S+]([O-])CC(=O)C12CC3CC(CC(C3)C1)C2` (centres unmarked) [Compound 31, 1-(Adamantan-1-yl)-2-(1-methyl-1H-imidazole-2-sulfinyl)ethanone]: the melting point was 86 to 89 °C. In addition, inhibition on human 11β-HSD1 was half-maximal at 48 nM (IC50). The compound further showed an IC50 against mouse 11β-HSD1 of 121 nM. Besides, the “inhibition against human 11β-HSD2” value against human 11β-HSD2 is “inactive”. For the same compound, the “inhibition against 17β-HSD1” value against 17β-HSD1 is “inactive”. Further, the Papp A→B (in general, the apparent permeability from the apical to the basolateral side of a cell layer) at 20 μM in series [1] was determined as 44 ×10⁻⁶ cm/s.

`Cn1cnnc1SCC(=O)C12CC3CC(CC(C3)C1)C2` [Compound 28, 1-(Adamantan-1-yl)-2-(4-methyl-4H-[1,2,4]triazol-3-ylsulfanyl)-ethanone]: the “inhibition against human 11β-HSD2” value on human 11β-HSD2 is “inactive”. For the same compound, the “inhibition against 17β-HSD1” value against 17β-HSD1 was “inactive”. Also, the CLint in [2] worked out at 8.7 µL/min/mg. Besides, the figures for the IC50 in [3], in [4] and in series [5] were 21 µM, 3.6 µM and 62 µM, respectively.

`O=C(C[S+]([O-])Cc1cccs1)C12CC3CC(CC(C3)C1)C2` (centres unmarked) [Compound 14, 1-(Adamantan-1-yl)-2-(thiophen-2-ylmethanesulfinyl)ethanone] yielded a melting point of 95 to 98 °C. This compound registered an IC50 on human 11β-HSD1 of less than 50 nM. Moreover, inhibition on mouse 11β-HSD1 was half-maximal at 20 nM (IC50). This compound also returned a Papp A→B at 20 μM in series [1] of 22 ×10⁻⁶ cm/s. For the same compound, inhibition in series [3] was half-maximal at 33 µM (IC50). The same compound yielded an IC50 in series [4] of 30 µM. The same compound yielded a 50% inhibitory concentration (IC50) in [5] of 12 µM.

`O=C(C[S+]([O-])Cc1ccco1)C12CC3CC(CC(C3)C1)C2` (centres unmarked) [Compound 15, 1-(Adamantan-1-yl)-2-(furan-2-ylmethanesulfinyl)ethanone]: the melting point fell in the range of 75 to 79 °C. In addition, the IC50 against human 11β-HSD1 worked out at 41 nM. In addition, the IC50 on mouse 11β-HSD1 turned out to be 38 nM.

For the compound `Cc1nnc(SCC(=O)C23CC4CC(CC(C4)C2)C3)n1C` [Compound 38, 1-(Adamantan-1-yl)-2-[(4,5-dimethyl-1,2,4-triazol-3-yl)sulfanyl]ethanone], the IC50 was 36 nM against human 11β-HSD1 and 248 nM against mouse 11β-HSD1. Moreover, at human 11β-HSD2, the “inhibition against human 11β-HSD2” value is “inactive”. Also, on 17β-HSD1, the “inhibition against 17β-HSD1” value was “inactive”.

In turn, `Cc1nnc(S(=O)(=O)CC(=O)C23CC4CC(CC(C4)C2)C3)s1` [Compound 37, 1-(Adamantan-1-yl)-2-(5-methyl-[1,3,4]thiadiazole-2-sulfonyl)ethanone] returned a melting point of 111 to 113 °C. In series [3], the half-inhibitory concentration (IC50) was greater than 100 µM. This compound yielded an IC50 in series [6] of 11 µM. The concentration for half-maximal inhibition (IC50) in series [4] came out at 17 µM. The concentration for half-maximal inhibition (IC50) in series [7] is greater than 100 µM. The compound also displayed a half-maximal inhibitory concentration (IC50) in series [5] of 30 µM.

Compound `O=C(COCc1nccs1)C12CC3CC(CC(C3)C1)C2` [Compound 8, 1-(Adamantan-1-yl)-2-(1,3-thiazol-2-ylmethoxy)ethanone] gave a melting point of 89 to 91 °C. Moreover, on human 11β-HSD1, inhibition was half-maximal at 41 nM (IC50). This compound also returned an IC50 against mouse 11β-HSD1 of 18 nM.
